Measurements from ChEMBL document CHEMBL1777764, “Synthesis and evaluation of 1-(1H-indol-3-yl)ethanamine derivatives as new antibacterial agents” (Bioorg Med Chem, 2011).
Converted amounts (≈) assume the structure as drawn.

Key:
Streptococcus pneumoniae [1] = experiment: Antibacterial activity against Streptococcus pneumoniae ATCC 6303 after 18 hrs by broth microdilution method; type: functional; details: ATCC 6303, 18 h
Outline: (§1)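 MIC by broth microdilution per ISO 20776-1:2006 and CLSI M07-A8. Inoculum 10^6 cfu/ml in Mueller-Hinton broth […]. Compound serially diluted, final 2 to 128 ug/ml, duplicate rows, no-drug growth control. Read after 18 h at 37 °C as lowest concentration fully inhibiting visible growth. At least two experiments.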

Streptococcus pneumoniae [2] = experiment: Antibacterial activity against Streptococcus pneumoniae ATCC 49619 after 18 hrs by broth microdilution method; type: functional; details: ATCC 49619, 18 h; outline: as §1
Streptococcus mitis = experiment: Antibacterial activity against Streptococcus mitis CIP 103335 after 18 hrs by broth microdilution method; type: functional; details: CIP 103335, 18 h
Outline: (§2)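 Broth microdilution following ISO 20776-1:2006 and CLSI M07-A8, in Mueller-Hinton broth with 5% sheep blood for these fastidious species. Inoculum was 10^6 cfu/ml, with compound serial dilutions spanning 2 to 128 ug/ml and a compound-free growth control well. Plates were read after 18 h at 37 °C. MIC was the lowest concentration with no visible growth. Each compound was tested at least twice.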

Streptococcus pyogenes = experiment: Antibacterial activity against Streptococcus pyogenes CIP 104226 after 18 hrs by broth microdilution method; type: functional; details: CIP 104226, 18 h
Outline: as §2, with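 “broth.” for “broth with 5% sheep blood for these fastidious species.”, “incubated” for “read after”, “giving complete inhibition of” for “with no”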

Haemophilus influenzae = experiment: Antibacterial activity against Haemophilus influenzae ATCC 49766 after 18 hrs by broth microdilution method; type: functional; details: ATCC 49766, 18 h; outline: as §2
Streptococcus agalactiae = experiment: Antibacterial activity against Streptococcus agalactiae ATCC 12400 after 18 hrs by broth microdilution method; type: functional; details: ATCC 12400, 18 h
Outline: as §2, with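 “broth.” for “broth with 5% sheep blood for these fastidious species.”, “incubated” for “read after”, “giving complete inhibition of” for “with no”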

Enterococcus faecium = experiment: Antibacterial activity against Enterococcus faecium CIP 54.32 after 18 hrs by broth microdilution method; type: functional; details: CIP 54.32, 18 h
Outline: as §2, with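 “broth.” for “broth with 5% sheep blood for these fastidious species.”, “incubated” for “read after”, “giving complete inhibition of” for “with no”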

Enterococcus faecalis = experiment: Antibacterial activity against Enterococcus faecalis ATCC 29212 after 18 hrs by broth microdilution method; type: functional; details: ATCC 29212, 18 h
Outline: as §2, with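 “broth.” for “broth with 5% sheep blood for these fastidious species.”, “incubated” for “read after”, “giving complete inhibition of” for “with no”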

KB [3] = experiment: Cytotoxicity against human KB cells at 10 uM; type: cell-based
MRC5 [4] = experiment: Cytotoxicity against human MRC5 cells at 1 uM; type: cell-based; details: mrc5, 1 µM
Acinetobacter baumannii = experiment: microbe, parasite or virus in culture; details: ATCC 19606 = CIP 70.34 = JCM 6841, 18 h
Staphylococcus aureus [5] = experiment: Antibacterial activity against Staphylococcus aureus ATCC 6538 after 18 hrs by broth microdilution method; type: functional; details: ATCC 6538, 18 h
Outline: (§3)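 MIC by broth microdilution per ISO 20776-1:2006 and CLSI M07-A8. Inoculum 10^6 cfu/ml in Mueller-Hinton broth with compound serially diluted, final concentrations 2 to 128 ug/ml, duplicate rows, no-drug growth control. Incubation 18 h at 37 °C. MIC taken as lowest concentration giving complete inhibition of visible growth. Each compound tested at least twice.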

Staphylococcus aureus [6] = experiment: Antibacterial activity against methicillin-resistant Staphylococcus aureus ATCC 33592 after 18 hrs by broth microdilution method; type: functional; details: ATCC 33592, 18 h
Outline: as §2, with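 “broth.” for “broth with 5% sheep blood for these fastidious species.”, “incubated” for “read after”, “giving complete inhibition of” for “with no”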

KB [7] = experiment: Cytotoxicity against human KB cells at 1 uM; type: cell-based
Staphylococcus aureus [8] = experiment: Antibacterial activity against Staphylococcus aureus ATCC 25923 after 18 hrs by broth microdilution method; type: functional; details: ATCC 25923, 18 h; outline: as §3
MRC5 [9] = experiment: Cytotoxicity against human MRC5 cells at 10 uM; type: cell-based; details: mrc5, 10 µM
HCT-116 [10] = experiment: Cytotoxicity against human HCT116 cells at 10 uM; type: cell-based; details: hct-116, 10 µM
Serratia marcescens = experiment: microbe, parasite or virus in culture; details: CIP 103551, 18 h
Staphylococcus aureus [11] = experiment: Antibacterial activity against methicillin-resistant Staphylococcus aureus CIP 65.25 after 18 hrs by broth microdilution method; type: functional; details: CIP 65.25, 18 h
Outline: as §2, with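 “broth.” for “broth with 5% sheep blood for these fastidious species.”, “incubated” for “read after”, “giving complete inhibition of” for “with no”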

Klebsiella pneumoniae = experiment: microbe, parasite or virus in culture; details: ATCC 35657, 18 h
Staphylococcus aureus [12] = experiment: Antibacterial activity against Staphylococcus aureus ATCC 29213 after 18 hrs by broth microdilution method; type: functional; details: ATCC 29213, 18 h; outline: as §3
Staphylococcus aureus [13] = experiment: Antibacterial activity against Staphylococcus aureus CIP 65.6 after 18 hrs by broth microdilution method; type: functional; details: CIP 65.6, 18 h; outline: as §3
Staphylococcus aureus [14] = experiment: Antibacterial activity against vancomycin intermediate Staphylococcus aureus […] after 18 hrs by broth microdilution method; type: functional
Outline: as §2, with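 “broth.” for “broth with 5% sheep blood for these fastidious species.”, “incubated” for “read after”, “giving complete inhibition of” for “with no”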

[15] = test system: Staphylococcus epidermidis; experiment: Antibacterial activity against Staphylococcus epidermidis ATCC 12228 after 18 hrs by broth microdilution method; type: functional; details: ATCC 12228, 18 h; outline: as §3
Escherichia coli = experiment: Antibacterial activity against Escherichia coli ATCC 25922 after 18 hrs by broth microdilution method; type: functional; details: ATCC 25922, 18 h
Outline: as §2, with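 “broth.” for “broth with 5% sheep blood for these fastidious species.”, “incubated” for “read after”, “giving complete inhibition of” for “with no”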

[16] = test system: Staphylococcus epidermidis; experiment: Antibacterial activity against Staphylococcus epidermidis CIP 81.55 after 18 hrs by broth microdilution method; type: functional; details: CIP 81.55, 18 h; outline: as §3
Staphylococcus aureus [17] = experiment: Antibacterial activity against Staphylococcus aureus CIP 103428 after 18 hrs by broth microdilution method; type: functional; details: CIP 103428, 18 h; outline: as §3
[18] = test system: Staphylococcus epidermidis; experiment: Antibacterial activity against Staphylococcus epidermidis CIP 103627 after 18 hrs by broth microdilution method; type: functional; details: CIP 103627, 18 h; outline: as §3
Staphylococcus aureus [19] = experiment: Antibacterial activity against Staphylococcus aureus ATCC 9144 after 18 hrs by broth microdilution method; type: functional; details: ATCC 9144, 18 h; outline: as §3
Pseudomonas aeruginosa = experiment: microbe, parasite or virus in culture; details: CIP 5933, 18 h
HCT-116 [20] = experiment: Cytotoxicity against human HCT116 cells at 1 uM; type: cell-based; details: hct-116, 1 µM
Enterobacter cloacae = experiment: microbe, parasite or virus in culture; details: ATCC 13047, 18 h

| SMILES | MIC (Streptococcus pneumoniae [1]) | MIC (Streptococcus pneumoniae [2]) | MIC (Streptococcus mitis) | MIC (Streptococcus pyogenes) | MIC (Haemophilus influenzae) | MIC (Streptococcus agalactiae) | MIC (Enterococcus faecium) | MIC (Enterococcus faecalis) | Activity (KB [3]) | MIC (Staphylococcus aureus [5]) | MIC (Staphylococcus aureus [8]) | MIC (Staphylococcus aureus [12]) | MIC (Staphylococcus aureus [13]) | MIC (Staphylococcus aureus [14]) | MIC [15] | MIC (Escherichia coli) | MIC [16] | MIC (Staphylococcus aureus [17]) | MIC [18] | MIC (Staphylococcus aureus [19]) | other results |
| --- | --- | --- | --- | --- | --- | --- | --- | --- | --- | --- | --- | --- | --- | --- | --- | --- | --- | --- | --- | --- | --- |
| CO/N=C(\C(=O)N[C@@H]1C(=O)N2C(C(=O)O)=C(COC(C)=O)CS[C@H]12)c1csc(N)n1 [CEFOTAXIME] | 0.125 µg/mL (≈ 0.274 µM) | 0.125 µg/mL (≈ 0.274 µM) | 0.016 µg/mL (≈ 0.0351 µM) | 0.016 µg/mL (≈ 0.0351 µM) | 0.032 µg/mL (≈ 0.0703 µM) | 0.016 µg/mL (≈ 0.0351 µM) | 0.5 µg/mL (≈ 1.1 µM) | 0.5 µg/mL (≈ 1.1 µM) | – | – | – | – | – | – | – | – | – | – | – | – | – |
| Cl.Cl.Cl.NCC(NO)c1c[nH]c2ccc(Cl)cc12 (stereo not drawn) | 64 µg/mL | 64 µg/mL | 128 µg/mL | 128 µg/mL | 128 µg/mL | 128 µg/mL | > 128 µg/mL | > 128 µg/mL | Non-toxic | 16 µg/mL | 16 µg/mL | 16 µg/mL | 16 µg/mL | 16 µg/mL | 16 µg/mL | 64 µg/mL | 16 µg/mL | 16 µg/mL | 16 µg/mL | 16 µg/mL | Activity (MRC5 [4]): Non-toxic; MIC (Acinetobacter baumannii): 128 µg/mL; MIC (Staphylococcus aureus [6]): 16 µg/mL; Activity (KB [7]): Non-toxic; Activity (MRC5 [9]): Non-toxic; Activity (HCT-116 [10]): Non-toxic; MIC (Serratia marcescens): 128 µg/mL; MIC (Staphylococcus aureus [11]): 16 µg/mL; MIC (Klebsiella pneumoniae): 128 µg/mL; MIC (Pseudomonas aeruginosa): 128 µg/mL; Activity (HCT-116 [20]): Non-toxic; MIC (Enterobacter cloacae): 128 µg/mL |
| O=C(O)c1cn(C2CC2)c2cc(N3CCNCC3)c(F)cc2c1=O [CIPROFLOXACIN] | – | – | 0.25 µg/mL (≈ 0.754 µM) | 0.25 µg/mL (≈ 0.754 µM) | 0.5 µg/mL (≈ 1.51 µM) | 0.25 µg/mL (≈ 0.754 µM) | 1 µg/mL (≈ 3.02 µM) | 1 µg/mL (≈ 3.02 µM) | – | 0.5 µg/mL (≈ 1.51 µM) | 0.5 µg/mL (≈ 1.51 µM) | 0.5 µg/mL (≈ 1.51 µM) | 0.5 µg/mL (≈ 1.51 µM) | 32 µg/mL (≈ 96.6 µM) | 0.25 µg/mL (≈ 0.754 µM) | 0.064 µg/mL (≈ 0.193 µM) | 0.25 µg/mL (≈ 0.754 µM) | 0.5 µg/mL (≈ 1.51 µM) | 0.25 µg/mL (≈ 0.754 µM) | 0.5 µg/mL (≈ 1.51 µM) | – |
| Cl.Cl.NCC(NO)c1c[nH]c2ccc(Br)cc12 (stereo not drawn) | 64 µg/mL | 64 µg/mL | 64 µg/mL | 64 µg/mL | – | 64 µg/mL | 128 µg/mL | 128 µg/mL | Non-toxic | 16 µg/mL | 16 µg/mL | 16 µg/mL | 16 µg/mL | 16 µg/mL | 8 µg/mL | 16 µg/mL | 8 µg/mL | 16 µg/mL | 8 µg/mL | 16 µg/mL | Activity (MRC5 [4]): Non-toxic; MIC (Acinetobacter baumannii): 64 µg/mL; MIC (Staphylococcus aureus [6]): 16 µg/mL; Activity (KB [7]): Non-toxic; Activity (MRC5 [9]): Non-toxic; Activity (HCT-116 [10]): Non-toxic; MIC (Serratia marcescens): 64 µg/mL; MIC (Staphylococcus aureus [11]): 16 µg/mL; MIC (Klebsiella pneumoniae): 64 µg/mL; MIC (Pseudomonas aeruginosa): 64 µg/mL; Activity (HCT-116 [20]): Non-toxic; MIC (Enterobacter cloacae): 64 µg/mL |
